Data: ChEMBL document CHEMBL1134536, “Nonpeptidic, monocharged, cell permeable ligands for the p56lck SH2 domain” (J Med Chem, 2001)

Tests used:
[1] = organism: Homo sapiens; assay: Percent permeated in 3 hours in Caco-2 model; format: ADME, organism-based; settings: caco-2, 3 h
Summary of the method: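 Caco-2 monolayers on collagen-coated polycarbonate filters, grown up to 25 days (passages 23–50). Cells equilibrated in HBSS pH 7.4 for 30 min at 37 °C. Drug applied apically at 0.01–0.1 mM final in HBSS at 37 °C, 5% CO2. Basolateral samples taken at intervals; cumulative amount plotted against time. Mannitol used to check monolayer integrity; mass balance >90%; at least triplicates.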

[2] = Inhibition of IL-2 production in CD4+T cells; format: functional, cell-based; settings: Homo sapiens, CD4+ T cell
Summary of the method: (§1)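 Purified human CD4+ T cells (5 × 10^4/well) in RPMI 1640 with 1% FBS. Compound diluted from DMSO stock, preincubated 1 h at 37 °C. Cells activated with 0.12 ng/well anti-CD3, 100 ng/well anti-CD28 and anti-mouse IgG magnetic beads, then incubated overnight at 37 °C, 5% CO2. Secreted IL-2 in supernatant measured by ELISA.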

[3] = Inhibition of proliferation of CD4+T cells; format: functional, cell-based; settings: Homo sapiens, CD4+ T cell
Summary of the method: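 Human CD4+ T cells, 5 × 10^4/well, preincubated with compound for 1 h at 37 °C. Stimulated with anti-CD3, anti-CD28 and anti-mouse IgG beads. Pulsed 48 h after activation with 0.5 μCi/well [3H]-thymidine, incubated a further 18 h at 37 °C, harvested, and incorporated radioactivity counted.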

[4] = tested on: Jurkat; assay: Percent Inhibition of Ca+2 influx in jurkat T cells at 50 uM concentration; format: functional; settings: Homo sapiens
Summary of the method: (§2)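 Jurkat cells loaded with 2 μM Fluo-3 AM plus Pluronic F127 for 1 h at room temperature, washed, resuspended in HBSS with 10 mM HEPES pH 7.5. 4 × 10^6 cells per cuvette equilibrated to 37 °C; compound added 80 s before TCR cross-linking with 2 μg mouse anti-human CD3. Cytoplasmic calcium followed by fluorescence over time; EC50 from percent of control fluorescence at six doses.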

[5] = tested on: Jurkat; assay: Percent inhibition of Ca+2 influx in jurkat T cells at 50 uM concentration; format: functional; settings: Homo sapiens; summary of the method: as §2
[6] = target: Tyrosine-protein kinase Lck (Homo sapiens, UniProt P06239); assay: Binding affinity for p56lck SH2 domain site
[7] = Inhibition of IL-2 production from CD4+T cells; format: functional, cell-based; settings: Homo sapiens, CD4+ T cell; summary of the method: as §1
[8] = tested on: Jurkat; assay: Inhibition of Ca+2 influx in jurkat T cells; format: functional, cell-based; settings: Homo sapiens; summary of the method: as §2

Sequence of Tyrosine-protein kinase Lck (P06239 whole entry, the tested form may be a part): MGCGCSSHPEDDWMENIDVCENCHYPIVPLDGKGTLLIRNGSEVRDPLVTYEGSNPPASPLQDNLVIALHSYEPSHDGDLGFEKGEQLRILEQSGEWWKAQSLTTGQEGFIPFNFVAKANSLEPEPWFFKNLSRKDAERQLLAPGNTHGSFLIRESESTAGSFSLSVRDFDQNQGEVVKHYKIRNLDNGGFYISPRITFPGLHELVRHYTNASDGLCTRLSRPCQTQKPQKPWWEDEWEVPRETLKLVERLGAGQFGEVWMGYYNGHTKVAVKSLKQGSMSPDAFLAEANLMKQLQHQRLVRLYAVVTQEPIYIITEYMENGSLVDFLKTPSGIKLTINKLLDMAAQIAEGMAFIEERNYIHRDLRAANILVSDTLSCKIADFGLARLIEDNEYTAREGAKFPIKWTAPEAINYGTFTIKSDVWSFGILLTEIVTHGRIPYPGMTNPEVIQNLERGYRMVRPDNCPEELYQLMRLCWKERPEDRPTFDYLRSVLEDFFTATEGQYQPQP

SMILES	Permeated [1]	EC50 [2]	Kd [6]	EC50 [7]	EC50 [8]	EC50 [3]	inhibition at 50 µM [4]	inhibition at 50 µM [5]
COc1ccc(Cn2cccc(NC(=O)C(Cc3ccc(CC(=O)O)cc3)NC(=O)Cc3cccc4ccccc34)c2=O)cc1 (centres undefined)	1.3%	–	23 µM	–	–	–	–	–
COc1ccc(CNC(=O)[C@H](CCC(=O)O)NC(=O)[C@H](Cc2ccc(CC(=O)O)cc2)NC(=O)Cc2cccc3ccccc23)cc1	0.3%	–	–	–	> 100 µM	–	–	–
COc1ccc(Cn2ccc(C)c(NC(=O)C(Cc3ccc(CC(=O)O)cc3)NC(C)=O)c2=O)cc1 (centres undefined)	0.4%	–	7 µM	–	–	–	–	–
COc1ccc(Cn2ccc(C)c(NC(=O)C(Cc3ccc(CC(=O)O)cc3)NC(=O)Cc3cccc4ccccc34)c2=O)cc1 (centres undefined)	0.3%	–	1.3 µM	–	> 100 µM	–	–	–
COc1ccc(Cn2ccc(C)c(NC(=O)C(Cc3ccc(C(C)(C)C(=O)O)cc3)NC(=O)Cc3cccc4ccccc34)c2=O)cc1 (racemic)	0.4%	–	1.2 µM	–	51 µM	–	–	–

Continued, in another order:

Permeated [1]	EC50 [2]	Kd [6]	EC50 [7]	EC50 [8]	SMILES	EC50 [3]	inhibition at 50 µM [4]	inhibition at 50 µM [5]
16%	11.3 µM	–	–	–	COc1ccc(Cn2ccc(C)c(NC(=O)[C@@H](Cc3ccc(C(C)(C)C(=O)O)cc3)NC(=O)C(C)(C)c3ccc4ccccc4c3)c2=O)cc1	16.6 µM	57%	29%
21%	–	–	9.4 µM	10.1 µM	COc1ccc(Cn2ccc(C)c(NC(=O)[C@H](Cc3ccc(C(C)(C)C(=O)O)cc3)NC(=O)C(C)(C)c3ccc4ccccc4c3)c2=O)cc1	8.7 µM	–	–
0.6%	–	0.28 µM	–	30.5 µM	COc1ccc(Cn2ccc(C)c(NC(=O)C(Cc3ccc(C(C)(C)C(=O)O)cc3)NC(=O)Cc3ccc4ccccc4c3)c2=O)cc1 (racemic)	–	–	–
